From ChEMBL document CHEMBL1131193, “Selective tight binding inhibitors of trypanosomal glyceraldehyde-3-phosphate dehydrogenase via structure-based drug design” (J Med Chem, 1998)

How the values were obtained:
[1] = Inhibitory activity measured for Glyceraldehyde-3-phosphate dehydrogenase (GAPDH) in Leishmania. mexicana
Method in brief: (§1)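 Recombinant glycosomal GAPDH of L. mexicana, T. cruzi or T. brucei; human enzyme from erythrocytes. NADH formation followed at 340 nm, 21 °C, in 0.1 M triethanolamine-HCl pH 7.6 with DTT, NaN3, MgSO4, EDTA, 10 mM K2HPO4, 0.8 mM glyceraldehyde-3-phosphate, 0.19 mM NAD+, 5% DMSO. Reaction started with enzyme. IC50 from 0–1 min initial rates at ≥5 inhibitor levels versus DMSO control.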

[2] = tested on: GAPDH (Leishmania mexicana); experiment: Inhibitory activity was measured for Glyceraldehyde-3-phosphate dehydrogenase (up to 10 mM
[3] = Inhibitory activity was measured for Glyceraldehyde-3-phosphate dehydrogenase (GAPDH) in Leishmania. mexicana.
[4] = Inhibitory activity was measured for Glyceraldehyde-3-phosphate dehydrogenase in Trypanosoma brucei; method in brief: as §1
[5] = Inhibitory activity was measured for Glyceraldehyde-3-phosphate dehydrogenase in Trypanosoma cruzi.; method in brief: as §1
[6] = molecular target: Glyceraldehyde-3-phosphate dehydrogenase (Homo sapiens, UniProt P04406); experiment: Inhibitory activity was measured for Glyceraldehyde-3-phosphate dehydrogenase in human(erythrocytes); format: cell-based; method in brief: as §1
[7] = tested on: GAPDH (Leishmania mexicana); experiment: Inhibitory activity was measured for Glyceraldehyde-3-phosphate dehydrogenase (up to 10 mM; remark: listed apart in the source

Sequence of Glyceraldehyde-3-phosphate dehydrogenase (P04406 whole entry): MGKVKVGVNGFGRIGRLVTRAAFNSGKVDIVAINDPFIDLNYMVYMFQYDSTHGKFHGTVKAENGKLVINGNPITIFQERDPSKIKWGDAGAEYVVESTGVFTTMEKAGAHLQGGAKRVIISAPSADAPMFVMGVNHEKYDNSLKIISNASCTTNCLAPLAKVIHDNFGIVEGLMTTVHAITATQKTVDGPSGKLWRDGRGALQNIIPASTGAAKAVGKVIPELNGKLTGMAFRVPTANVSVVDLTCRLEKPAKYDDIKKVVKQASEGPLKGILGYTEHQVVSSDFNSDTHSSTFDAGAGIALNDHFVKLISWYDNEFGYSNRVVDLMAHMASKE

SMILES: CCC(C)CNc1ncnc2c1ncn2C1O[C@H](CO)[C@@H](O)[C@H]1O (some centres not stated)
- IC50 [1]: > 5400 µM

SMILES: CC(C)(C)Nc1ncnc2c1ncn2C1O[C@H](CO)[C@@H](O)[C@H]1O (some centres not stated)
- IC50 [2]: Not Active

SMILES: COc1cccc(C(=O)N[C@@H]2[C@H](O)[C@@H](CO)O[C@H]2n2cnc3c(N)ncnc32)c1O
- IC50 [1]: 600 µM

SMILES: OC[C@H]1O[C@@H](n2cnc3c(NCc4ccccc4)ncnc32)[C@H](O)[C@@H]1O [N6-BENZYLADENOSINE]
- IC50 [1]: 4200 µM

SMILES: Nc1ncnc2c1ncn2[C@@H]1O[C@H](CO)[C@@H](O)[C@H]1NC(=O)c1cc(O)cc(O)c1
- IC50 [1]: 650 µM

SMILES: OC[C@H]1O[C@@H](n2cnc3c(NC4CCCc5ccccc54)ncnc32)[C@H](O)[C@@H]1O (some centres not stated)
- IC50 [1]: 360 µM

SMILES: OC[C@H]1OC(n2cnc3c(NC(c4ccccc4)c4ccccc4)ncnc32)[C@H](O)[C@@H]1O (some centres not stated)
- IC50 [1]: 240 µM

SMILES: CC(C)CCNc1ncnc2c1ncn2[C@@H]1O[C@H](CO)[C@@H](O)[C@H]1O
- IC50 [3]: 3700 µM

SMILES: Cc1ccccc1CNc1ncnc2c1ncn2[C@@H]1O[C@H](CO)[C@@H](O)[C@H]1O [METRIFUDIL]
- IC50 [1]: 700 µM

SMILES: COc1cccc(C(=O)N[C@@H]2[C@H](O)[C@@H](CO)O[C@H]2n2cnc3c(N)ncnc32)c1
- IC50 [1]: 800 µM

SMILES: CCCC(C)Nc1ncnc2c1ncn2C1O[C@H](CO)[C@@H](O)[C@H]1O (some centres not stated)
- IC50 [2]: Not Active

SMILES: OC[C@H]1O[C@@H](n2cnc3c(NCc4cccc5ccccc45)ncnc32)[C@H](O)[C@@H]1O
- IC50 [1]: 150 µM

SMILES: COc1cccc(C(=O)N[C@@H]2[C@H](O)[C@@H](CO)O[C@H]2n2cnc3c(NCc4cccc(C)c4C)ncnc32)c1
- IC50 [1]: 5.5 µM

SMILES: COc1cccc(C(=O)N[C@@H]2[C@H](O)[C@@H](CO)O[C@H]2n2cnc3c(NCc4ccccc4OC)ncnc32)c1
- IC50 [1]: 25 µM

SMILES: Nc1ccc(CNc2ncnc3c2ncn3[C@@H]2O[C@H](CO)[C@@H](O)[C@H]2O)cc1
- IC50 [1]: 3100 µM

SMILES: COc1cc(C(=O)N[C@@H]2[C@H](O)[C@@H](CO)O[C@H]2n2cnc3c(N)ncnc32)ccc1O
- IC50 [1]: 500 µM

SMILES: OC[C@H]1O[C@@H](n2cnc3c(NC4CCCC4)ncnc32)[C@H](O)[C@@H]1O [N6-CYCLOPENTYLADENOSINE]
- IC50 [1]: > 5000 µM

SMILES: COc1cccc(C(=O)N[C@@H]2[C@H](O)[C@@H](CO)O[C@H]2n2cnc3c(NCc4cc(C)ccc4C)ncnc32)c1
- IC50 [1]: 25 µM

SMILES: CC(C)=CCNc1ncnc2c1ncn2[C@@H]1O[C@H](CO)[C@@H](O)[C@H]1O [RIBOPRINE]
- IC50 [1]: > 5000 µM

SMILES: COc1cccc(C(=O)N[C@@H]2[C@H](O)[C@@H](CO)O[C@H]2n2cnc3c(NCc4ccccc4)ncnc32)c1
- IC50 [4]: 220 µM
- IC50 [1]: 16 µM
- IC50 [5]: 159 µM
- IC50 [6]: > 530 µM

SMILES: OC[C@H]1O[C@@H](n2cnc3c(NC4CCCCCC4)ncnc32)[C@H](O)[C@@H]1O
- IC50 [1]: 1800 µM

SMILES: CCCCCNc1ncnc2c1ncn2[C@@H]1O[C@H](CO)[C@@H](O)[C@H]1O
- IC50 [2]: Not Active

SMILES: CC(CO)CCNc1ncnc2c1ncn2C1O[C@H](CO)[C@@H](O)[C@H]1O (some centres not stated)
- IC50 [1]: 3400 µM

SMILES: COc1cccc(C(=O)N[C@@H]2[C@H](O)[C@@H](CO)O[C@H]2n2cnc3c(NC(=O)C(C)C)ncnc32)c1
- IC50 [1]: 1200 µM

SMILES: Nc1ncnc2c1ncn2[C@@H]1O[C@H](CO)[C@@H](O)[C@H]1NC(=O)c1cc(O)c(O)c(O)c1
- IC50 [1]: 250 µM

SMILES: OCc1ccccc1Sc1ccccc1CNc1ncnc2c1ncn2C1O[C@H](CO)[C@@H](O)[C@H]1O (some centres not stated)
- IC50 [1]: 340 µM

SMILES: CC(C)Nc1ncnc2c1ncn2[C@@H]1O[C@H](CO)[C@@H](O)[C@H]1O
- IC50 [7]: Not Active

SMILES: COc1cccc(C(=O)N[C@@H]2[C@H](O)[C@@H](CO)O[C@H]2n2cnc3c(NCc4ccccc4C)ncnc32)c1
- IC50 [4]: 30 µM
- IC50 [1]: 4 µM
- IC50 [5]: 30 µM
- IC50 [6]: > 270 µM

SMILES: Nc1ncnc2c1ncn2[C@@H]1O[C@H](CO)[C@@H](O)[C@H]1NC(=O)c1cccc(O)c1
- IC50 [1]: 850 µM

SMILES: Nc1ncnc2c1ncn2[C@@H]1O[C@H](CO)[C@@H](O)[C@H]1O [ADENOSINE]
- IC50 [1]: 50000 µM

SMILES: Cc1cccc(CNc2ncnc3c2ncn3[C@@H]2O[C@H](CO)[C@@H](O)[C@H]2O)c1
- IC50 [1]: 700 µM
